Assay results: ChEMBL document CHEMBL1153995, “Synthesis and biological evaluation of new enantiomerically pure azole derivatives as inhibitors of Mycobacterium tuberculosis” (2009)
Values after ≈ are worked out from the molar mass of the structure shown.

tested on: Mycobacterium tuberculosis; test: Antimycobacterial activity against Mycobacterium tuberculosis H37Rv ATCC 27294 after 21 to 28 days by two fold agar dilution method; assay type: functional
How it was run: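 Stock kept on Löwenstein-Jensen slants. Twofold agar dilution in Middlebrook 7H11 agar with 10% OADC, compounds at 0.0312–64 µg/mL. Inoculum grown in Middlebrook 7H9 with 10% ADC, suspension at 1.5 × 10⁵ cfu/mL, final 1.5 × 10³ per well. Incubated 21–28 days. MIC read as lowest concentration completely inhibiting visible growth.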

With `NNC(=O)c1ccncc1` [ISONIAZID] as the molecule, how does the MIC read?
The MIC was 0.2 µg/mL (≈ 1.46 µM).

With `Clc1ccc(COC(Cn2ccnc2)c2ccc(Cl)cc2Cl)cc1` (stereo not drawn) [ECONAZOLE] as the molecule, how does the MIC read?
Its MIC is 12.5 µg/mL (≈ 32.7 µM).

How did the MIC turn out when `Clc1ccc(Cn2cc([C@@H](c3ccc(Cl)cc3)n3ccnc3)nn2)cc1` was run?
Its MIC is 32 µg/mL (≈ 83.3 µM).

With `Fc1ccc([C@@H](c2cn(-c3ccccc3)nn2)n2ccnc2)cc1` as the molecule, how does the MIC read?
Its MIC is 32 µg/mL (≈ 100 µM).

How did the MIC turn out when `Brc1ccc([C@@H](c2cn(-c3ccccc3)nn2)n2ccnc2)cc1` was run?
The MIC was 32 µg/mL (≈ 84.2 µM).

With `Brc1ccc([C@H](c2cn(Cc3ccccc3)nn2)n2ccnc2)cc1` as the molecule, how does the MIC read?
Its MIC is 16 µg/mL (≈ 40.6 µM).

How did the MIC turn out when `Clc1ccc(Cn2cc([C@H](c3ccc(Cl)cc3)n3ccnc3)nn2)cc1` was run?
Its MIC is 32 µg/mL (≈ 83.3 µM).

Which MIC does the source give for `Brc1ccc([C@H](c2cn(-c3ccccc3)nn2)n2ccnc2)cc1` here?
The MIC was 32 µg/mL (≈ 84.2 µM).

How did the MIC turn out when `Fc1ccc([C@@H](c2cn(Cc3ccccc3)nn2)n2ccnc2)cc1` was run?
Its MIC is 64 µg/mL (≈ 192 µM).

For `Brc1ccc([C@@H](c2cn(Cc3ccccc3)nn2)n2ccnc2)cc1`, which MIC is on record?
The MIC was 32 µg/mL (≈ 81.2 µM).

`Fc1ccc([C@H](c2cn(Cc3ccccc3)nn2)n2ccnc2)cc1` was tested. Which MIC did it give?
Its MIC is 64 µg/mL (≈ 192 µM).

How did the MIC turn out when `Clc1ccccc1C(c1ccccc1)(c1ccccc1)n1ccnc1` [CLOTRIMAZOLE] was run?
Its MIC is 20.4 µg/mL (≈ 59.2 µM).

Which MIC does the source give for `Fc1ccc([C@H](c2cn(-c3ccccc3)nn2)n2ccnc2)cc1` here?
The MIC was 32 µg/mL (≈ 100 µM).
